# Results: ChEMBL document CHEMBL1649299, “Eradication of intracellular Salmonella enterica serovar Typhimurium with a small-molecule, host cell-directed agent” (Antimicrob Agents Chemother, 2009)
# Activity calls are given as the source filed them.
# Key:
# Salmonella typhimurium [1] = assay: Antimicrobial activity against Salmonella enterica serovar Typhimurium ATCC 14028 infected in mouse J774.1 cells; format: functional, organism-based; details: Salmonella enterica subsp. enterica serovar Typhimurium
# Method in brief: (§1)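 Macrophages were seeded at 5.0 × 10^5 cells/well for 12–16 h; THP-1 cells were first differentiated with 20 nM TPA for 48 h. Bacteria were subcultured 3 h in LB and added at MOI 25 for 30 min. Cells then received 100 μg/ml gentamicin for 1 h and were washed. Treatment was in medium with 10% FBS and 10 μg/ml gentamicin. Survivors were released with 0.1% Triton X-100 and counted as CFU on LB agar after 16 h at 37°C.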
# [2] = biological target: RAC-alpha serine/threonine-protein kinase (Mus musculus) (UniProt P31750); assay: Inhibition of Akt phosphorylation in mouse RAW264.7 cells infected with Salmonella enterica serovar Typhimurium ATCC 14028 assessed as decrease of phosphorylated GSK3-beta level at 1 uM after 8 hrs by Western blotting; format: cell-based
# Chain of RAC-alpha serine/threonine-protein kinase (Mus musculus) (P31750 whole entry): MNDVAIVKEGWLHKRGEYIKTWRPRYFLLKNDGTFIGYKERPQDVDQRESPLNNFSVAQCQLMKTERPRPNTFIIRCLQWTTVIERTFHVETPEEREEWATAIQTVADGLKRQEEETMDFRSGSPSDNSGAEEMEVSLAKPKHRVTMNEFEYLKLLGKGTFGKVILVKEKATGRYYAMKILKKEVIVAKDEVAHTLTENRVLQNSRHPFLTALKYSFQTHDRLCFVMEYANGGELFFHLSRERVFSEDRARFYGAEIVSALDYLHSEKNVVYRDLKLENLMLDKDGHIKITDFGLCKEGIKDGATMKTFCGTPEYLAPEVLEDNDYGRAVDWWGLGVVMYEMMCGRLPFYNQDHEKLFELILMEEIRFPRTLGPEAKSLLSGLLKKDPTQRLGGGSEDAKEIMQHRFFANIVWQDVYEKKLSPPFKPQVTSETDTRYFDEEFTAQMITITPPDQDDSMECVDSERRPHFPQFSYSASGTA
# Method in brief: (§2)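 Infected RAW264.7 cells were treated for 8 h and then lysed in M-PER on ice. Lysates (25 μg/lane) were run on SDS gels and transferred to nitrocellulose. Membranes were blocked with 3% skim milk in TBS, incubated with primary antibody for 12 h at 4°C and then HRP secondary, and detected by enhanced chemiluminescence.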
# RAW264.7 [3] = assay: Induction of autophagy in mouse RAW264.7 cells assessed as LC3-positive puncta with diameter greater than 1 uM in cytoplasm at 1 uM by immunofluorescence microscopic analysis; format: functional, cell-based
# Method in brief: (§3)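 RAW264.7 cells were fixed in 4% formaldehyde for 20 min at 25°C, permeabilized with 0.5% Triton X-100, and blocked overnight in 3% BSA. Staining used primary antibody (anti-LC3 for autophagosomes) for 1 h, then fluorescent secondary antibody for 1 h, with DAPI for nuclei. Slides were read by wide-field or confocal microscopy. For colocalization, only bacteria in direct contact with autophagosomes in 3-D confocal images were scored. Giant puncta were defined as ≥1 μm.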
# Salmonella typhimurium [4] = assay: Antimicrobial activity against Salmonella enterica serovar Typhimurium ATCC 14028 infected in BALB/c mouse assessed as increase of host survival days at 2.5 mg/kg, po administered after 24 hrs of post infection qd relative to control
# Salmonella typhimurium [5] = assay: Antimicrobial activity against Salmonella enterica serovar Typhimurium ATCC 14028 infected in BALB/c mouse assessed as reduction of liver bacterial load at 2.5 mg/kg, administered intragastrically after 24 hrs of post infection qd for 4 days measured on day 5 relative to control; format: functional, Salmonella enterica subsp. enterica serovar Typhimurium; parameters: scale not given: the % may be the effect or the level left; details: route intragastric
# Method in brief: (§4)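 Female BALB/c mice, 8–10 weeks old, were infected by intragastric gavage with an overnight culture at 10^5 organisms in 0.1 ml PBS (50% lethal dose). Starting 24 h post-infection, drug in 0.5% methylcellulose–0.1% Tween 80 in water was given by gavage once daily for 4 days at 1, 2.5 or 5 mg/kg, 7–9 mice per group. On day 5 post-infection, liver and spleen were homogenized in 10 ml cold PBS and plated on LB agar to count CFU.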
# Salmonella typhimurium [6] = assay: Antimicrobial activity against Salmonella enterica serovar Typhimurium ATCC 14028 infected in mouse RAW264.7 cells assessed as inhibition of intracellular bacterial growth at 1 uM after 4 hrs; format: functional, organism-based, Salmonella enterica subsp. enterica serovar Typhimurium
# Method in brief: (§5)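 RAW264.7 cells were seeded at 5.0 × 10^5 cells/well for 12–16 h. Log-phase bacteria (1:33 subculture, 3 h in LB, 37°C) were added at MOI 25 for 30 min. Extracellular bacteria were killed with 100 μg/ml gentamicin for 1 h, then washed off. Cells were treated in medium with 10% FBS and 10 μg/ml gentamicin (DMSO 0.1% final) and lysed with 0.1% Triton X-100. CFU were counted on LB agar after 16 h at 37°C.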
# Salmonella typhimurium [7] = assay: Antimicrobial activity against Salmonella enterica serovar Typhimurium ATCC 14028 infected in mouse RAW264.7 cells assessed as inhibition of intracellular bacterial growth after 8 hrs; format: functional, organism-based, Salmonella enterica subsp. enterica serovar Typhimurium; details: ATCC 14028, RAW264.7, 8 h; method in brief: as §5
# Salmonella typhimurium [8] = assay: Antimicrobial activity against Salmonella enterica serovar Typhimurium ATCC 14028 infected in mouse RAW264.7 cells transfected with shRNA assessed as reduction of Beclin-1 expression at 1 uM after 2 hrs by immunoblotting relative to control; format: functional, Salmonella enterica subsp. enterica serovar Typhimurium; parameters: scale not given: the % may be the effect or the level left
# Method in brief: (§6)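 Beclin-1 or Atg7 shRNA plasmids, with GFP shRNA as control, were nucleofected into RAW264.7 cells (2 × 10^6 cells, 2 μg DNA). Stable clones were selected with 2 μg/ml puromycin and kept in 1 μg/ml. Knockdown was measured by immunoblotting.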
# Salmonella typhimurium [9] = assay: Antimicrobial activity against Salmonella enterica serovar Typhimurium ATCC 14028 infected in mouse RAW264.7 cells assessed as inhibition of intracellular bacterial growth at 1 uM after 8 hrs; format: functional, Salmonella enterica subsp. enterica serovar Typhimurium; parameters: scale not given: the % may be the effect or the level left; method in brief: as §5
# Salmonella typhimurium [10] = assay: Antimicrobial activity against Salmonella enterica serovar Typhimurium ATCC 14028 infected in mouse RAW264.7 cells assessed as reduction of bacterial survival at 1 uM after 2 hrs relative to control; format: functional, Salmonella enterica subsp. enterica serovar Typhimurium; method in brief: as §5
# Salmonella typhimurium [11] = assay: Antimicrobial activity against Salmonella enterica serovar Typhimurium ATCC 14028 infected in mouse RAW264.7 cells assessed as inhibition of intracellular bacterial growth at 1 uM after 4 hrs in presence of vacuolar ATPase inhibitor bafilomycin A1; format: functional, organism-based; details: Salmonella enterica subsp. enterica serovar Typhimurium; method in brief: as §1
# [12] = biological target: RAC-alpha serine/threonine-protein kinase (Mus musculus) (UniProt P31750); assay: Inhibition of Akt phosphorylation in mouse RAW264.7 cells infected with Salmonella enterica serovar Typhimurium ATCC 14028 assessed as decrease of p-308Thr-Akt level after 8 hrs by Western blotting; format: cell-based; method in brief: as §2
# RAW264.7 [13] = assay: Cytotoxicity against mouse RAW264.7 cells assessed as cell viability after 24 hrs by MTT assay; format: cell-based; details: RAW264.7, 24 h
# Salmonella typhimurium [14] = assay: Antimicrobial activity against Salmonella enterica serovar Typhimurium ATCC 14028 infected in BALB/c mouse assessed as reduction of spleen bacterial load at 2.5 mg/kg, administered intragastrically after 24 hrs of post infection qd for 4 days measured on day 5 relative to control; format: functional, Salmonella enterica subsp. enterica serovar Typhimurium; parameters: scale not given: the % may be the effect or the level left; details: route intragastric; method in brief: as §4
# [15] = biological target: RAC-alpha serine/threonine-protein kinase (Mus musculus) (UniProt P31750); assay: Inhibition of Akt phosphorylation in mouse RAW264.7 cells infected with Salmonella enterica serovar Typhimurium ATCC 14028 assessed as decrease of p-473Ser-Akt level after 8 hrs by Western blotting; format: cell-based; method in brief: as §2
# Salmonella typhimurium [16] = assay: Antimicrobial activity against Salmonella enterica serovar Typhimurium ATCC 14028 infected in human TPA-differentiated THP1 cells; format: functional, organism-based; details: Salmonella enterica subsp. enterica serovar Typhimurium, THP-1; method in brief: as §1
# Salmonella typhimurium [17] = assay: Antimicrobial activity against Salmonella enterica serovar Typhimurium ATCC 14028 infected in mouse RAW264.7 cells transfected with shRNA assessed as reduction of Atg7 expression at 1 uM after 2 hrs by immunoblotting relative to control; format: functional, Salmonella enterica subsp. enterica serovar Typhimurium; parameters: scale not given: the % may be the effect or the level left; method in brief: as §6
# Salmonella typhimurium [18] = assay: Antimicrobial activity against Salmonella enterica serovar Typhimurium ATCC 14028 infected in BALB/c mouse assessed as reduction of liver bacterial load at 5 mg/kg, administered intragastrically after 24 hrs of post infection qd for 4 days measured on day 5 relative to control; format: functional, Salmonella enterica subsp. enterica serovar Typhimurium; parameters: scale not given: the % may be the effect or the level left; details: route intragastric; method in brief: as §4
# Salmonella typhimurium [19] = assay: Antimicrobial activity against Salmonella enterica serovar Typhimurium ATCC 14028 infected in mouse RAW264.7 cells transfected with HA-tagged CA-Akt1 assessed as inhibition of intracellular bacterial survival at 1 uM after 8 hrs; format: functional, organism-based; details: Salmonella enterica subsp. enterica serovar Typhimurium; method in brief: as §1
# Salmonella typhimurium [20] = assay: Antimicrobial activity against Salmonella enterica serovar Typhimurium ATCC 14028 infected in BALB/c mouse assessed as reduction of spleen bacterial load at 5 mg/kg, administered intragastrically after 24 hrs of post infection qd for 4 days measured on day 5 relative to control; format: functional, Salmonella enterica subsp. enterica serovar Typhimurium; parameters: scale not given: the % may be the effect or the level left; details: route intragastric; method in brief: as §4
# Salmonella typhimurium [21] = assay: Antimicrobial activity against Salmonella enterica serovar Typhimurium ATCC 14028 infected in mouse RAW264.7 cells assessed as colocalization of organism with autophagosomes at 1 uM after 1 hr by immunofluorescence microscopic analysis relative to control; format: functional, Salmonella enterica subsp. enterica serovar Typhimurium; method in brief: as §3
# Salmonella typhimurium [22] = assay: Antimicrobial activity against Salmonella enterica serovar Typhimurium ATCC 14028 infected in mouse RAW264.7 cells assessed as reduction in bacterial load at 1 uM after 8 hrs by immunofluorescent staining; format: functional, Salmonella enterica subsp. enterica serovar Typhimurium; parameters: scale not given: the % may be the effect or the level left; method in brief: as §3
# Salmonella typhimurium [23] = assay: Antimicrobial activity against Salmonella enterica serovar Typhimurium ATCC 14028 infected in mouse RAW264.7 cells assessed as inhibition of intracellular bacterial growth at 1 uM after 8 to 24 hrs in presence of gentamicin; format: functional, organism-based; details: Salmonella enterica subsp. enterica serovar Typhimurium; method in brief: as §1
# RAW264.7 [24] = assay: Induction of autophagy in mouse RAW264.7 cells assessed as increase of LC3 punctum formation at 1 uM by immunofluorescence microscopic analysis; format: functional, cell-based; method in brief: as §3
# RAW264.7 [25] = assay: Cytotoxicity against mouse RAW264.7 cells assessed as cell viability at 1 uM after 24 hrs by MTT assay; format: cell-based; details: raw264.7, 24 h
# Salmonella typhimurium [26] = assay: Antimicrobial activity against Salmonella enterica serovar Typhimurium ATCC 14028 infected in mouse RAW264.7 cells transfected with HA-tagged CA-Akt1 assessed as inhibition of intracellular bacterial survival at 1 uM after 2 hrs; format: functional, organism-based; details: Salmonella enterica subsp. enterica serovar Typhimurium; method in brief: as §1
# Salmonella typhimurium [27] = assay: Antimicrobial activity against Salmonella enterica serovar Typhimurium ATCC 14028 infected in mouse RAW264.7 cells assessed as reduction of bacterial count at 1 uM pretreated 30 mins before infection measured after 1 hr; format: functional, organism-based; details: Salmonella enterica subsp. enterica serovar Typhimurium
# Method in brief: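 Bacteria were pre-exposed to vehicle (DMSO) or 1 μM drug in culture medium for 30 min. They were then used to infect RAW264.7 cells at MOI 25 for 30 min, followed by 100 μg/ml gentamicin for 1 h and PBS washes. Intracellular bacteria were counted as CFU 1 h later after Triton X-100 lysis.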
# RAW264.7 [28] = assay: Cytotoxicity against Salmonella enterica serovar Typhimurium ATCC 14028 infected in mouse RAW264.7 cells assessed as cell viability at 1 uM after 24 hrs by MTT assay; format: cell-based; details: raw264.7, 24 h
# Salmonella typhimurium [29] = assay: Antimicrobial activity against Salmonella enterica serovar Typhimurium ATCC 14028 at 1 to 5 uM after 480 mins; format: functional, organism-based; details: Salmonella enterica subsp. enterica serovar Typhimurium
compound,measurement,setting,value
NCC(=O)Nc1ccc(-n2nc(C(F)(F)F)cc2-c2ccc3c(ccc4ccccc43)c2)cc1 [AR-12],Activity,Salmonella typhimurium [1],Active
same,inhibition,[2],Active
same,Activity,RAW264.7 [3],Active
same,Survival,Salmonella typhimurium [4],8.1 days
same,Activity,Salmonella typhimurium [5],99%
same,Activity,Salmonella typhimurium [6],Active
same,IC50,Salmonella typhimurium [7],200 nM
same,Activity,Salmonella typhimurium [8],83%
same,Activity,Salmonella typhimurium [9],90%
same,Activity,Salmonella typhimurium [10],25%
same,Activity,Salmonella typhimurium [11],Active
same,inhibition,[12],Dose-dependent effect
same,IC50,RAW264.7 [13],> 10 µM
same,Activity,Salmonella typhimurium [14],98%
same,inhibition,[15],Dose-dependent effect
same,Activity,Salmonella typhimurium [16],Active
same,Activity,Salmonella typhimurium [17],43%
same,Activity,Salmonella typhimurium [18],96%
same,Activity,Salmonella typhimurium [19],inactive
same,Activity,Salmonella typhimurium [20],90%
same,Activity,Salmonella typhimurium [21],21.2%
same,Activity,Salmonella typhimurium [22],82%
same,Activity,Salmonella typhimurium [23],Active
same,Activity,RAW264.7 [24],Active
same,Activity,RAW264.7 [25],Non-toxic
same,Activity,Salmonella typhimurium [26],Active
same,Activity,Salmonella typhimurium [27],inactive
same,Activity,RAW264.7 [28],Non-toxic
same,Activity,Salmonella typhimurium [29],inactive
